Experimental data reported in ChEMBL document CHEMBL2417386, “Novel conjugated quinoline-indoles compromise Plasmodium falciparum mitochondrial function and show promising antimalarial activity” (J Med Chem, 2013).

Key:
[1] = test system: Plasmodium falciparum; test: Antimalarial activity against mid to late trophozoite stage of Plasmodium falciparum 3D7 infected in RBC assessed as nonviable parasite at 0.6 uM after 0.5 hrs by SYTO 61 staining-based flow cytometric analysis relative to untreated control; assay type: functional
[2] = Dissociation constant, pKa of the compound at 50 uM by spectrophotometric analysis; assay type: physicochemical
[3] = test system: Plasmodium falciparum; test: Gametocytocidal activity against synchronous stage 4 to 5 of transgenic Plasmodium falciparum NF54 gametocyte harboring pfs16 promoter assessed as parasite viability after 72 hrs by MitoTracker Red CMXRos-based assay; assay type: functional, organism-based; conditions: NF54, 72 h
[4] = test system: Plasmodium falciparum; test: Antimalarial activity against mid to late trophozoite stage of Plasmodium falciparum 3D7 infected in RBC assessed as abnormal mitochondria at 0.6 uM after 0.5 hrs by MitoTracker Red CMXRos-based fluorescence microscopic analysis relative to untreated control; assay type: functional
[5] = Inhibition of beta-hematin formation after 24 hrs by spectrophotometric analysis in presence of nonidet P40; assay type: functional
[6] = test system: Plasmodium falciparum; test: Antimalarial activity against mid to late trophozoite stage of Plasmodium falciparum 3D7 infected in RBC assessed as abnormal mitochondria at 15 uM after 0.5 hrs by MitoTracker Red CMXRos-based fluorescence microscopic analysis relative to untreated control; assay type: functional
[7] = Selectivity index, ratio of IC50 for HEK293 cells to IC50 for Plasmodium falciparum 3D7 after 72 hrs; assay type: toxicity, cell-based; conditions: human, read-out: Ratio IC50
Method in brief: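 Parasite (3D7) viability assay and HEK293 viability assay, each with a 72 h exposure. Index taken as the ratio of the IC50 values, HEK293 over 3D7.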

[8] = test system: Plasmodium falciparum; test: Antimalarial activity against mid to late trophozoite stage of Plasmodium falciparum 3D7 infected in RBC assessed as nonviable parasite at 3 uM after 0.5 hrs by SYTO 61 staining-based flow cytometric analysis relative to untreated control; assay type: functional
[9] = test system: Plasmodium falciparum; test: Antimalarial activity against mid to late trophozoite stage of Plasmodium falciparum 3D7 infected in RBC assessed as abnormal mitochondria at 3 uM after 0.5 hrs by MitoTracker Red CMXRos-based fluorescence microscopic analysis relative to untreated control; assay type: functional
[10] = test system: Plasmodium falciparum; test: Antimalarial activity against Plasmodium falciparum K1 infected in RBC assessed as growth inhibition after 48 hrs by SYBR Green-I fluorescence assay; assay type: functional, organism-based; conditions: K1, 48 h
Method in brief: (§1)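 Parasite-infected red cells exposed to compound for 48 h; growth read by SYBR Green-I fluorescence; IC50 derived. Where a ± is given, it is the standard deviation of three individual experiments.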

[11] = test system: Plasmodium falciparum; test: Gametocytocidal activity against synchronous stage 1 to 3 of transgenic Plasmodium falciparum NF54 gametocyte harboring pfs16 promoter assessed as parasite viability after 72 hrs by luciferase reporter gene assay; assay type: functional, organism-based; conditions: NF54, 72 h
[12] = test system: Plasmodium falciparum; test: Antimalarial activity against mid to late trophozoite stage of Plasmodium falciparum 3D7 infected in RBC assessed as nonviable parasite at 15 uM after 0.5 hrs by SYTO 61 staining-based flow cytometric analysis relative to untreated control; assay type: functional
[13] = test system: Plasmodium falciparum; test: Antimalarial activity against Plasmodium falciparum 3D7 infected in RBC assessed as growth inhibition after 48 hrs by SYBR Green-I fluorescence assay; assay type: functional, organism-based; conditions: 3D7, 48 h; method in brief: as §1

Nc1cc(/C=C/c2c[nH]c3ccccc23)nc2ccccc12
Activity [1]: 46%
pKa at 50 µM [2]: 9.5
IC50 [3]: 1.4 µM
Activity [4]: 27%
IC50 [5]: > 4000 µM
Activity [6]: 93%
selectivity ratio at 72 h [7]: 79
Activity [8]: 77%
Activity [9]: 66%
IC50 [10]: 0.39 µM
IC50 [11]: 0.37 µM
Activity [12]: 88%
IC50 [13]: 0.2 µM
